Hits are enriched below; roughly 2.3% of the tested compounds scored in any of these assays.
SUMO1 PPI mod: modulators of human SUMO1-mediated protein-protein interactions | SUMO1 binding to a labelled peptide, TR-FRET, 1 h | 360,000 compounds, 0.33% hits | P63165 | inhibition, % at 20 µM; in the data active means inhibition above about 37%
LMPTP block: blocks human LMPTP phosphatase; recombinant LMPTP-A, OMFP fluorogenic substrate, fluorescence intensity; inhibition, % at 20 µM; 360,000 compounds, 0.22% hits;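 active means compounds that cut the enzyme signal by at least half of the control window in the single-dose screen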;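 further: plate controls were DMSO wells with enzyme plus substrate for no effect and substrate without enzyme for full effect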
Target sequence (P24666 whole entry, looked up): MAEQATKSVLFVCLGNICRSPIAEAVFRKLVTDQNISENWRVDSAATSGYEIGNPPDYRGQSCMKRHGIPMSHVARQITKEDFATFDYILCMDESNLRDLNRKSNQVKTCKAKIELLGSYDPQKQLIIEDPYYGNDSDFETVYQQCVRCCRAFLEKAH
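Assay system: LMPTP-A phosphatase enzyme | Input: 0.625 nM enzyme | Also added: Fluorogenic phosphatase substrate OMFP at 400 µM final | Compound dosing: One test concentration per compound, 20 µM, with 3% DMSO overall | Schedule: 50 min enzyme reaction at room temperature, protected from light | Signal: Fluorescence intensity | Benchmarks: no-enzyme and uninhibited controls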
Scp-1 inhibitor: inhibitors of human Scp-1 phosphatase; Recombinant Scp1, phosphopeptide, malachite green phosphate absorbance; inhibition, % at 20 µM; AID 493091; Q9GZU7; 340,000 compounds, 0.88% hits;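 active means inhibition above about 50% at 20 µM, limit read from the data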;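 further: plate controls were DMSO wells with enzyme for no effect and wells lacking enzyme for full effect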
Target sequence (Q9GZU7 76-261 limits assumed): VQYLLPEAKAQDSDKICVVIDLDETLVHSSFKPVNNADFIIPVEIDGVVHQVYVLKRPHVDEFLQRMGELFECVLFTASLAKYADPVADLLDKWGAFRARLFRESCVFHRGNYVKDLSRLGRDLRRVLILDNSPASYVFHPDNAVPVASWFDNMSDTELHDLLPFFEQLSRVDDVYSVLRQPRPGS
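Material – SCP-1 phosphatase catalytic domain, residues 76-261 · Buffer or medium – Acidic Tris acetate buffer with magnesium and detergent · Also added – Phospho 17-mer peptide substrate · Compound – single 20 µM dose, 1% DMSO · Times – 45 min room-temperature reaction, 5 min colour, 30 min stabiliser · Technique – Phosphate-binding colour reagent, absorbance read at 630 nm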
STEP block: blocks human striatal-enriched tyrosine phosphatase; P54829; inhibition, % at 20 µM; AID 588621; 360,000 compounds, 0.25% hits; recombinant STEP, OMFP fluorogenic substrate, fluorescence;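 active means inhibition at 20 µM, scaled per plate between control wells, above about 37%, limit read from the data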;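 further: 0% = DMSO with enzyme and substrate and 100% = substrate only without enzyme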
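Measure: Control-normalized % inhibition with plate pattern correction | Test system: STEP phosphatase, cell-free reaction | Medium: pH 6.0 Bis-Tris with DTT and Tween 20 | Technique: Fluorescence, 480/540 nm | Times: Reaction 20 min, ambient temperature | Doses: Single compound dose of 20 µM, 1% DMSO final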
DNMT1 inh: blocks human DNA methyltransferase DNMT1. AID 588458. DNMT1 molecular beacon, Hinp1I cleavage, fluorescence. P26358. 360,000 compounds, 0.83% hits. inhibition (reported as % activation of signal), % at 10 µM; in the data active means inhibition above about 50%
Rpn11 block: blocks the human proteasome subunit Rpn11 | inhibition, % at 20 µM | O00487 | human 26S proteasome, Ub4-pepOG fluorescence polarization; 20S core pre-blocked with epoxomicin | 360,000 compounds, 0.59% hits;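 active means inhibition at 20 µM, scaled to each plate's controls, above about 33%, limit read from the data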
Target sequence (O00487 whole entry, looked up): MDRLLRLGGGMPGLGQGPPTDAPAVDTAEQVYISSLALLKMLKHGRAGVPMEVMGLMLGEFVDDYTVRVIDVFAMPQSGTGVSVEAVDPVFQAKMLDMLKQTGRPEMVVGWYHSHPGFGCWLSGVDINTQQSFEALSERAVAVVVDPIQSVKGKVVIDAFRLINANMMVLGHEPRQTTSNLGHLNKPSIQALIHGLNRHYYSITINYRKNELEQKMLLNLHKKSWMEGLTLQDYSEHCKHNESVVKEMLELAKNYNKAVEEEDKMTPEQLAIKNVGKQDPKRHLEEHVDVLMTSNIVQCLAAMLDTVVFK
Scp1 confirm: Scp-1 (human) inhibition, single-dose confirmed. shares compounds with Scp-1 inhibitor. recombinant SCP-1 catalytic domain, phosphate release, malachite green absorbance. 2,500 compounds, 61% hits. inhibition, % at 20 µM;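 further: plate controls were DMSO with enzyme for no effect and buffer wells lacking enzyme for full effect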
MG interference: colorimetric interference in Scp-1 counter-screen | apparent inhibition (interference), % at 20 µM | 2,500 tested, under 10 active | shares compounds with Scp-1 inhibitor | AID 540313 | Colorimetric interference counterscreen, malachite green absorbance 630 nm;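 further: compounds added after enzyme reaction finished so only phosphate colour detection is probed; plate controls were DMSO wells with completed Scp-1 reaction for no effect and substrate wells lacking enzyme for full effect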
Scp-1 Tm shift: validation of human Scp-1 inhibitors by thermal shift binding; shares compounds with Scp-1 inhibitor; Recombinant SCP1, Sypro Orange thermal shift Tm; thermal shift relative to vanadate control, % at 40 µM; 1,500 compounds, 25% hits;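 active means substances whose mean melting-temperature shift, as a percentage of the reference inhibitor's shift, reaches about 5.3%, limit read from the data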;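 further: 0% = Tm of DMSO wells and 100% = Tm with sodium orthovanadate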
* hit, by the source's call; / = no result given.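 How the source made its calls, unless noted: active means inhibition of at least 30% at 20 µM; inactive means the rest.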

SMILES | SUMO1 PPI mod | LMPTP block | Scp-1 inhibitor | STEP block | DNMT1 inh | Rpn11 block | Scp1 confirm | MG interference | others
O=[N+]([O-])c1cccn2cc(-c3ccc(Br)cc3)nc12 | -21 | 34 | 107* | 56* | 15 | 12 | 86* | -11 | Scp-1 Tm shift=8.2*
O=C(CC1C(=O)NCCN1Cc1ccccc1)NCCCOc1cccnc1 (stereo unspecified) | 0 | 2 | -9 | 0 | -1 | -8 | / | /
O=C(N/N=C/c1ccc(OC(=O)c2cccs2)cc1)c1ccc(F)cc1 | -3 | 28 | 70* | 14 | 28 | -8 | 64* | -15 | Scp-1 Tm shift=-29
O=C(Cc1ccccc1)N/N=C/c1ccc(OCC(=O)Nc2ccccc2)cc1 | 6 | 1 | 82* | -2 | -4 | -1 | 44* | -13 | Scp-1 Tm shift=-16
CCOC(=O)c1c(C)[nH]c(C(=O)N2CCN(c3ccc(OC)cc3)CC2)c1C | 0 | 1 | 5 | 4 | 0 | -4 | / | /
O=C(CSc1nc2[nH]ncc2c(=O)[nH]1)Nc1ccccc1C(F)(F)F | 1 | 0 | 51* | -3 | 0 | 3 | -7 | -8
C=CCNC(=O)C1COc2ccccc2O1 (stereo unspecified) | 0 | -1 | -14 | 0 | 2 | -5 | / | /
O=C(O)C(Cc1cn[nH]n1)=NO | -5 | -1 | 57* | 2 | 1 | -4 | -12 | -11
CC(=O)Nc1nnc(SCC(=O)Nc2ccc(N3CCOCC3)c(Cl)c2)s1 | -1 | 1 | 63* | 1 | -3 | 8 | -3 | -8
CC/C(=C\C(=O)c1cccnc1)Nc1ccc(C)c(C)c1 | -3 | -2 | 53* | 0 | 0 | 4 | -18 | -15
N#Cc1ccccc1S(=O)(=O)Nc1ccc2c(c1)C(=O)OC2 | 1 | -1 | 6 | -1 | -1 | 4 | / | /
O=C1COc2ccc(C(=O)COC(=O)c3ccco3)cc2N1 | -4 | 2 | -8 | 0 | 2 | -6 | / | /
O=C(OCc1cc(=O)n2ccsc2n1)c1ccccc1O | 7 | 2 | 53* | -4 | 30 | -15 | 8 | -5
O=C(Nc1ccc(S(=O)(=O)Nc2ncccn2)cc1)c1ccc(Br)s1 | 8 | -1 | 1 | -2 | -1 | -7 | / | /
Cc1c(Cl)c(C(F)F)nn1CC(=O)NC1C(=O)N2C(C(=O)O)=C(CSc3nnnn3C)CSC12 (stereo unspecified) | 13 | 1 | 68* | 7 | 27 | -6 | 56* | -19 | Scp-1 Tm shift=5
COc1ccc(OC)c(S(=O)(=O)NC(C)(C)C)c1 | -1 | 1 | -11 | -3 | 2 | 1 | / | /
FC(F)(F)c1nc(-c2ccncc2)ncc1-c1nnnn1-c1ccccc1 | -10 | 0 | 78* | 4 | 0 | -2 | -16 | -12
C=CCOC(=O)C1=C[C@H](C2CCCCC2)[C@@H](CCCO)[C@H](OCC)O1 | 0 | 1 | -9 | 0 | 6 | 10 | / | /
CCCc1cc(=O)oc2cc(OCC(=O)NCc3cccs3)ccc12 | -4 | 2 | -4 | -2 | 4 | 0 | / | /
Cc1csc(=O)n1CC(=O)Nc1ccc(Cl)c(Cl)c1 | -6 | 2 | -8 | -5 | -8 | 5 | / | /
C[C@H](CO)N1C[C@H](C)[C@@H](CN(C)S(=O)(=O)c2ccccc2)Oc2ccc(NC(=O)Nc3ccccc3)cc2C1=O | 3 | 0 | 59* | -2 | -8 | 2 | 5 | -5
CCCc1ccc(S(=O)(=O)NCc2nnc(SC)n2C)cc1 | 6 | -1 | -5 | -1 | 3 | 5 | / | /
CC1CCC(NC(=O)Cn2c(=O)oc3cc(S(=O)(=O)N4CCCC4)ccc32)CC1 (stereo unspecified) | 2 | 5 | 63* | 3 | 2 | 8 | 44* | -20 | Scp-1 Tm shift=-26
O=C(COC(=O)c1ccc(O)cc1)Nc1ccc2[nH]c(=O)[nH]c2c1 | 7 | 0 | -5 | -1 | 2 | 6 | / | /
COc1ccccc1NC(=O)c1coc(=O)c(Br)c1 | 1 | 8 | 66* | 4 | 15 | 13 | 8 | -6
SMILES | SUMO1 PPI mod | LMPTP block | Scp-1 inhibitor | STEP block | DNMT1 inh | Rpn11 block | Scp1 confirm | MG interference | others
C=CC[N+](C)(C)CCCNC(=O)/C=N/O | -7 | -9 | 56* | 0 | -24 | 5 | -7 | -9
O=C(OCc1ccccc1)c1c(-c2ccccc2)oc2c1C(OCCO)CCC2 (stereo unspecified) | 14 | 1 | / | / | / | / | / | /
Cc1cc(N=NC(=O)c2ccccc2O)c2ccccc2c1O | 1 | 29 | 95* | 97* | -3 | -3 | 79* | -11 | Scp-1 Tm shift=12*
Cc1cc(C)cc(C(O)c2ncc(-c3ccc(F)cc3)[nH]2)c1 (stereo unspecified) | 0 | -1 | / | -2 | 7 | 2 | / | /
O=C(O)CCCNC(=O)Cc1ccccc1 | -5 | -1 | -12 | -1 | 1 | 0 | / | /
CN(CC(=O)Nc1cccc2ccccc12)C(=O)c1cccc(S(=O)(=O)N(C)C)c1 | -12 | 0 | -2 | 13 | 0 | 0 | / | /
Cc1noc(C)c1COc1ccc(C(=O)OCC(=O)N2c3ccccc3NC(=O)C2(C)C)cc1 | 5 | 1 | 69* | -3 | 23 | -6 | 46* | -21 | Scp-1 Tm shift=-3
Cc1nc(SCC(=O)Nc2c(C)n(C)n(-c3ccccc3)c2=O)c2cnn(-c3ccccc3)c2n1 | 4 | 1 | -8 | 2 | -2 | 6 | / | /
CCN(C[C@H]1N[C@@](Cc2ccccc2)(C(=O)OC)[C@H]2C(=O)N(C)C(=O)[C@@H]12)C(=O)COC | 2 | 1 | 50* | -4 | 4 | -6 | -2 | -3
CCCOc1ccc(-c2nnc(-c3cccs3)o2)cc1 | 18 | 1 | 67* | -2 | -4 | -4 | -12 | -19
Cc1ccc2ccccc2c1C(O)c1ncc(-c2ccc(F)cc2)[nH]1 (stereo unspecified) | -7 | 0 | / | 1 | -5 | 4 | / | /
COc1ccc(-c2nnc(SCC(=O)NCc3cccs3)n2C)cc1 | -2 | -1 | -5 | 0 | 6 | -2 | / | /
CCCN(C(=O)CSCC(=O)Nc1cccc(C)c1)c1c(N)n(Cc2ccccc2)c(=O)[nH]c1=O | 5 | -1 | -7 | -3 | 1 | -1 | / | /
